Sampled rows, rich in hits. Any-hit rate of the full collection: about 12%.
Diaphorase inh: diaphorase inhibitors and chemical oxidizers, primary screen, counter-screen for diaphorase-coupled primary assays, biochemical, uHTS, resorufin fluorescence | diaphorase resazurin-to-resorufin fluorescence, NADH, 16 min; bacterial (C. kluyveri) enzyme, not human | inhibition, % at 20 µM | 190,000 tested, 0.69% active | AID 1217, 2008;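 active = primary screen inhibition at 20 µM above a set limit, cut at about 50% in these data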;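 note: plate controls were DMSO with full reaction for no effect and wells lacking NADH for full effect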
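Assay system: diaphorase enzyme from Clostridium kluyveri. Quantity: enzyme working solution with 0.14 U/mL diaphorase. Schedule: reaction incubation of 16 min at room temperature. Technique: resorufin fluorescence, excitation 544 nm, emission 590 nm. Controls: No-NADH positive control and DMSO neutral control.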
Cl transport mod: KCC2 cotransporter modulators, thallium flux, primary screen, cell-based, HEK293 KCC2, FluoZin-2 fluorescence, MLSMR | KCC2 cells, thallium flux FluoZin-2 fluorescence | 190,000 tested, 2.2% active | Solute carrier family 12 member 5 (Homo sapiens), Q9H2X9 | B-score of Tl+ flux slope (higher = more flux/activation; lower = inhibition) at 10 µM | AID 1456, 2008;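 active = thallium flux slope and its plate-corrected score both differing from the plate sample mean at a set confidence after two filtering rounds, in either direction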;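 note: slope of fluorescence scaled to starting intensity during 10 to 20 s after thallium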
Target sequence (Q9H2X9 whole entry, looked up): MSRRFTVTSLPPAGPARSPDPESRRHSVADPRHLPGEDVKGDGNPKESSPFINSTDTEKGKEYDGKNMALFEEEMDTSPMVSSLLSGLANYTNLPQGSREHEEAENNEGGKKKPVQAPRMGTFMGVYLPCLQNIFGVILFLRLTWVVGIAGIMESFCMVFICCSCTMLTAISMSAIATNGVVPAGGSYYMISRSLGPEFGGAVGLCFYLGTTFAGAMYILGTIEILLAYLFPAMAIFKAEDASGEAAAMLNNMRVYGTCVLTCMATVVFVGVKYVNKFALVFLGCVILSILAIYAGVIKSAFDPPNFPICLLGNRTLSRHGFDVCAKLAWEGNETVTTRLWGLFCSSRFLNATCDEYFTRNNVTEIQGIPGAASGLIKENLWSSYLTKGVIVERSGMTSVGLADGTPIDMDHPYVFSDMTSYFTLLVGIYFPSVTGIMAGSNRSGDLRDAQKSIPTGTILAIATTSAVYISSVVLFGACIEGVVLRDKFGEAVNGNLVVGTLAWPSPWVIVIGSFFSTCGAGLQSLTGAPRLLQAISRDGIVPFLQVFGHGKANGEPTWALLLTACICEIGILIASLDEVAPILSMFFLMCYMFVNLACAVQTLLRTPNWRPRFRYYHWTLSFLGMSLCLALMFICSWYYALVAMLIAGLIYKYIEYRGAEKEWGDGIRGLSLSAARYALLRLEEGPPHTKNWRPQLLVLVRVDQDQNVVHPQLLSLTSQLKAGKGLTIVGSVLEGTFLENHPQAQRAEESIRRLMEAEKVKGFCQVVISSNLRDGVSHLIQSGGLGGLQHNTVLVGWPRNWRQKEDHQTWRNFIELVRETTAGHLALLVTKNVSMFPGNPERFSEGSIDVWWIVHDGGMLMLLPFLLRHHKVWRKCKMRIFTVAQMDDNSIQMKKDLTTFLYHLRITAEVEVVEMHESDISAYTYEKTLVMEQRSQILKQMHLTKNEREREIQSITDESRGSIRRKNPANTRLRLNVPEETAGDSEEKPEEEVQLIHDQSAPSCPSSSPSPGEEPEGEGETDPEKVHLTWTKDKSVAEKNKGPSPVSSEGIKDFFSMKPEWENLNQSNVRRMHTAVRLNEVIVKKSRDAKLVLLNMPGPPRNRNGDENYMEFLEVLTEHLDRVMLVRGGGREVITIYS
WT yeast gro inh: growth inhibition of WT strain, primary screen, mitochondrial fusion inhibitor project, WT and mutant strains, chemical genetic. mitochondrial fusion phenotypic screen. inhibition, % at 10 µM. 190,000 tested, 2.1% active. AID 1362, 2008; in the data active = inhibition above about 58%; tested in S. cerevisiae
Diaphorase act: compounds boosting diaphorase resazurin reduction – biochemical, uHTS, resorufin fluorescence, counter-screen for diaphorase-coupled primary assays, primary screen; Diaphorase/resazurin coupled assay, 16 min; stronger effect = higher value; 1 = vehicle wells, 0 = NADH-free wells; activation factor at 20 µM; 190,000 tested, 0.005% active;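 active = diaphorase activity raised at least twofold by the compound at 20 µM; inactive = activation factor below 2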
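test system = bacterial diaphorase enzyme (C. kluyveri) | quantity = enzyme 0.07 U/mL final | reagent = NADH substrate 0.114 mM plus resazurin dye 0.1 mM, final | incubation = 16 min enzyme reaction, ambient temperature | buffer or medium = HEPES pH 7.4 buffer with MgCl2 and Tween 20 | signal = fluorescence of resorufin, 544 nm excitation, 590 nm emission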
ROMK primary: ROMK potassium channel modulators, primary screen, cell-based, thallium flux, MLSMR library. 130,000 tested, 2% active. B-score at 10 µM. Tet-inducible ROMK, thallium flux fluorescence; actives lie on both sides. AID 1918, 2009;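 active = signal ratio slope over the read window, or its plate-corrected B-score, at least 3 SD from the plate mean, either direction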;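 note: B-score of the F/F0 ratio slope over 7 to 12 s after thallium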
L major viab: Leishmania major promastigote growth inhibition, primary screen | Leishmania major promastigotes, resazurin fluorescence viability | inhibition, % at 10 µM | 200,000 tested, 9% active; in the data active = inhibition above about 50%;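 note: promastigotes grown with compound for 44 hours at 28 °C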
ROMK retest: ROMK channel modulator hit retest, confirmation, cell-based, thallium flux, duplicate, resupplied hits; shares compounds with ROMK primary; fluorescence ratio; stronger effect = lower value; normalized thallium flux (F/F0 slope) at 10 µM; 3,000 tested, 54% active;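 active = Flux at 10 µM at least 3 SD below or above vehicle control mean in one or both replicates; inconclusive = no clear call, values can overlap the other calls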
An asterisk follows results filed as active; ? = inconclusive; . = no result given.

SMILES | Diaphorase inh | Cl transport mod | WT yeast gro inh | Diaphorase act | ROMK primary | L major viab | ROMK retest
NCCc1c(-c2ccccc2)n(-c2ccccc2)c2ccccc12 | -22.2 | 0.116 | 87.0* | 1.2 | -3.39* | 100.6* | 0.061*
O=C1CCCc2nc3c(cc21)C(O)Oc1ccccc1-3 (stereo not given) | 0.5 | . | 12.3 | 1 | . | 6.4 | 0.0748
CCCC(c1nnnn1C(C)(C)CC)N(CCCO)Cc1cc2cc(C)cc(C)c2[nH]c1=O (stereo not given) | 4.7 | . | -11.2 | 1 | -3.72* | 44.5 | 0.0554*
Cc1ccc(-n2nnnc2SCC(=O)Nc2sc(C)c(C)c2C#N)cc1C | 4.0 | 1.42 | -3.9 | 1 | . | -2.4 | 0.0731
CC1(C)Cc2c(C#N)c(SCC(=O)c3ccccc3)nc(N3CCOCC3)c2CO1 | 24.1 | -0.61 | -14.4 | 0.8 | -3.91* | -3.7 | 0.0532*
Cc1cccc(OCC(=O)NNc2c3ccccc3nc3ccccc23)c1 | 7.7 | 0.00809 | 23.2 | 0.9 | . | 39.8 | .
O=C(C[n+]1cc2ccccc2c2ccccc21)c1ccccc1 | 0.8 | -0.308 | 14.1 | 1 | -3.84* | 99.3* | 0.0571*
COc1ccccc1N1CCN(CC(=O)Nc2ccc(-n3cnnn3)cc2)CC1 | 7.6 | 1.07 | -7.2 | 0.9 | -0.812 | -3.5 | .
Cc1ccc(C(=O)c2ccc(C)cc2)cc1 | 4.8 | -1.44 | -20.4 | 1 | -0.122 | -5.5 | .
COc1cc(/C=N\n2cnnc2)ccc1OCC(=O)Nc1ccc(C)cc1 | 4.9 | 0.618 | -6.3 | 1 | . | -0.9 | 0.0761
CCOC(=O)Cn1nc(-c2ccccc2)c2ccccc2c1=O | 15.9 | . | . | 0.8 | 4.06* | -5.4 | 0.0809
NNC(=O)c1ccc(Cn2cc(Cl)cn2)cc1 | 12.4 | -0.542 | -7.5 | 0.9 | 0.718 | -8.1 | .
COc1ccc(S(=O)(=O)Cc2ccc(C(=O)NCCCN3CCc4ccccc4C3)o2)cc1 | 5.5 | -0.0172 | 0.9 | 0.9 | . | 2.5 | .
COc1ccc(CNC(=O)CN2CCN(S(=O)(=O)c3cccs3)CC2)cc1OC | 5.7 | 0.446 | 1.1 | 0.9 | 0.476 | -4.2 | .
CCCCCCn1ccc(=N)cc1 | 16.8 | . | -0.6 | 0.8 | . | 2.1 | .
Cc1cc(C(=O)OCC(=O)NCc2cccs2)c2ccccc2n1 | 10.3 | -1.67 | -10.3 | 0.9 | -0.774 | 0.8 | .
COc1ccc(N/N=C(\C#N)C(N)=O)cc1 | -7.7 | -0.168 | 29.4 | 1.1 | . | 1.1 | .
N#CC1=C(N)C(C#N)(C#N)[C@H](c2c(F)cccc2F)[C@H]2CC3(CC=C12)OCCO3 | 9.7 | -0.208 | 35.3 | 0.9 | -3.6* | 20.0 | 0.0535*
CCN(C1CCCCC1)S(=O)(=O)c1ccc(OC)c(C)c1 | 10.8 | -0.522 | -0.5 | 0.9 | -3.41* | 3.2 | 0.0663*
N#Cc1nc(-c2cccs2)oc1NCc1ccccc1 | 11.4 | -1.6 | 40.0 | 0.9 | -3.62* | 4.1 | 0.0541*
N#C/C(=C/c1ccc([N+](=O)[O-])cc1)C(N)=O | 5.7 | 0.397 | 4.1 | 0.9 | -3.72* | -2.6 | 0.06*
Cc1ccc(-n2c(C)c([N+](=O)[O-])c3ccc(O)c(CN(C)C)c32)cc1 | 7.8 | . | -6.6 | 0.9 | -5.31* | 3.2 | 0.0485*
O=c1cc(CSc2nnc(-c3cccs3)n2Cc2ccccc2)nc2sc3ccccc3n12 | 39.4 | -2.66 | 19.5 | 0.6 | . | 1.3 | 0.0638*
CCOC(=O)NC(C(Cl)(Cl)Cl)S(=O)(=O)c1ccccc1 (stereo not given) | . | 1.51 | . | . | . | . | .
COc1ccc(/C=C2\SC(=S)N(NC(=O)c3csc4c3CCCC4)C2=O)cc1 | 19.4 | 0.499 | 4.9 | 0.8 | . | -6.4 | .
SMILES | Diaphorase inh | Cl transport mod | WT yeast gro inh | Diaphorase act | ROMK primary | L major viab | ROMK retest
CCOc1cc(/C=C\[N+](=O)[O-])ccc1OCC(=O)N1CCOCC1 | 9.0 | 1.67 | -0.1 | 0.9 | -5.62* | 11.1 | 0.0565*
Cc1ccc(-n2c(SCC(=O)Nc3cccc(S(=O)(=O)NC4=NCCCCC4)c3)nc3ccccc3c2=O)cc1 | 15.4 | 0.308 | -1.1 | 0.8 | . | -2.4 | .
COC(=O)C(NNc1ccccc1)(NC(=O)c1cccc(F)c1)C(F)(F)F (stereo not given) | 0.6 | -0.00394 | 15.0 | 1 | -0.398 | 5.8 | .
COc1cc(C(=O)Nc2ccc(OCC(=O)O)cc2)cc(OC)c1OC | 10.2 | 1.59 | 6.8 | 0.9 | . | -7.5 | .
CC1(c2nnc(-c3ccc(F)cc3)o2)CC(c2cccc(Cl)c2)=NO1 (stereo not given) | . | 0.441 | . | . | . | . | .
CCOC(=O)c1ccc(NC(=O)COc2ccc(-n3cnnn3)cc2)cc1 | -3.8 | . | -3.3 | 1 | 1.44 | -5.2 | 0.0887
C=CCOC(=O)C(C#N)c1nc2ccccc2nc1N1CCN(Cc2ccc3c(c2)OCO3)CC1 (stereo not given) | 10.9 | -0.254 | 18.4 | 0.9 | -3.18* | 57.8* | 0.063*
COc1cccc(C(=O)N2C(C(=O)O)CSC2c2ccccc2Cl)c1 (stereo not given) | -4.5 | -0.538 | -8.2 | 1 | -0.0367 | -2.8 | .
CC(=O)Nc1ccc(S(=O)(=O)NCCC(=O)NCCc2ccc(F)cc2)cc1 | 15.9 | -0.568 | -0.9 | 0.8 | . | -5.1 | 0.0811
Cc1ccc(CN2CCN(Cc3ccc(Oc4ncccn4)cc3)CC2CCO)cc1 (stereo not given) | 12.1 | -2.12 | -12.2 | 0.9 | -0.534 | -7.0 | .
O=C(C1CC1)N1CCN(S(=O)(=O)c2ccc3c(c2)OCCO3)CC1 | 0.0 | . | -14.1 | 1 | 0.094 | -10.4 | .
CCOC(=O)c1c(C)oc2ccc(NS(=O)(=O)c3ccc4c5c(cccc35)C(=O)N4)cc12 | 27.1 | 0.0312 | 1.6 | 0.7 | -2.96* | 91.0* | 0.0838
COC(=O)NCN1C(=O)C2C3C=CC(C3)C2C1=O (stereo not given) | -5.7 | 0.128 | 5.1 | 1.1 | 0.39 | 0.5 | .
CCCn1c(NC(=O)c2cccc(S(=O)(=O)N3CCCC3)c2)nc2ccccc21 | 12.3 | 0.000573 | 11.2 | 0.9 | . | 33.5 | 0.0832
CC(=O)Nc1ccc(OCCOc2ccc(/C=C3/C(=N)N4C=CSC4=NC3=O)cc2)cc1 | 6.4 | -0.585 | 0.6 | 0.9 | 4.12* | -1.2 | ?
CC(C)NC(=O)c1ccc(-n2nc(C(F)(F)F)c3c2CCCC3)cc1 | 6.9 | 0.563 | -9.0 | 0.9 | . | -4.4 | .
Fc1cnc(N2CCOCC2)nc1N1CCOCC1 | 3.7 | 0.172 | -16.8 | 1 | 0.0878 | -4.4 | .
COC(=O)C1=C(C)N(c2ccc(Cl)cc2)/C(=C/c2cccs2)C1=O | 9.5 | 0.0205 | 15.0 | 0.9 | . | 36.2 | .
CCN1/C(=C/c2ccc3ccccc3[n+]2CC)C=Cc2ccccc21 | 10.1 | -3.61 | 83.2* | 0.9 | -4.69* | 100.5* | 0.0377*
CCC(CC)N1CCN(CC2CC=CCC2)CC1 (stereo not given) | 23.3 | -0.0906 | -7.0 | 0.8 | -0.13 | -3.5 | .
NC(=O)c1c(NC(=O)CSc2nnc(Cc3ccccc3)n2Cc2ccco2)sc2c1CCC2 | 33.8 | . | 0.7 | 0.7 | -3.73* | 8.2 | 0.0528*
